Test results published in ChEMBL document CHEMBL1649157, “Intracellular activity of antibiotics against Staphylococcus aureus in a mouse peritonitis model” (Antimicrob Agents Chemother, 2009).
Converted amounts (≈) assume the structure as drawn. The source made the active and inactive calls. No cut-off for these calls is given here.

What was measured:
Staphylococcus aureus [1] = assay: Bactericidal activity against Staphylococcus aureus E19977 assessed as log reduction in cfu at 2 mg/liter upto 24 hrs by time-kill study; type: functional
Procedure, shortened: (§1)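 Clinical bacteremia isolate (penicillin-resistant, methicillin-susceptible). Exponential-phase bacteria were placed in an in vitro kinetic model that simulates drug elimination without changing the inoculum. The starting drug level matched the human free peak serum concentration after a single dose, with simulated human elimination half-life. Samples were taken at 0, 2, 4, 6, 8, 12 and 24 h, with growth controls in each run.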

Staphylococcus aureus [2] = assay: Antibacterial activity against Staphylococcus aureus E19977 infected in NMRI mouse assessed as log reduction in bacterial cfu in peritoneum at 10 to 200 mg/kg, sc administered 2 hrs after infection measured after 4 hrs; type: functional, organism-based
Procedure, shortened: (§2)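 Dose–response in i.p.-infected NMRI mice (mucin adjuvant). Single doses of 200, 60, 30, 20 or 10 mg/kg were given 2 h after inoculation, with 4–16 mice per group. Peritoneal wash was sampled 4 h later and split by lysostaphin/centrifugation into total, extra- and intracellular counts, then expressed as Δlog10 CFU/ml against log dose. Vehicle controls were plotted as 0.3 mg/kg. Hill fit (variable slope); static dose interpolated.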

Staphylococcus aureus [3] = assay: Antibacterial activity against Staphylococcus aureus E19977 infected in NMRI mouse assessed as log reduction in bacterial cfu in peritoneum at 200 mg/kg, sc administered as single dose 2 hrs after infection measured between 4 to 19 hrs; type: functional; details: route subcutaneous
Procedure, shortened: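 Female outbred NMRI mice (25 to 30 g) were infected i.p. with 0.5 ml of 10^7.7 CFU/ml S. aureus E19977 in 5% (wt/vol) mucin. The first dose was given 2 h after inoculation, either once or as three doses every 8 h, with four mice per group. Mice were euthanized 19 h after treatment onset and washed peritoneally with 2.0 ml saline. Total CFU were counted by duplicate spotting of 10-fold dilutions on 5% blood agar.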

Staphylococcus aureus [4] = assay: Bactericidal activity against Staphylococcus aureus E19977 assessed as log reduction in cfu at 1.5 mg/liter upto 24 hrs by time-kill study; type: functional; procedure, shortened: as §1
Staphylococcus aureus [5] = assay: Bactericidal activity against Staphylococcus aureus E19977 assessed as log reduction in cfu at 20 mg/liter upto 24 hrs by time-kill study; type: functional
Procedure, shortened: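 In vitro kinetic model: exponential-phase bacteria at a final 10^6.3 CFU/ml were exposed to a starting concentration set to the human free peak level. Elimination followed the simulated human half-life. Samples were taken at 0, 2, 4, 6, 8, 12 and 24 h and counted on 5% blood agar (detection limit 25 CFU/ml). Growth controls were included; n = 2.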

Staphylococcus aureus [6] = assay: Antibacterial activity against Staphylococcus aureus E19977 by Etest; type: functional
Staphylococcus aureus [7] = assay: Bactericidal activity against Staphylococcus aureus E19977 assessed as log reduction in cfu at 2 mg/liter after 12 hrs by time-kill study; type: functional; procedure, shortened: as §1
Staphylococcus aureus [8] = assay: Antibacterial activity against Staphylococcus aureus E19977 infected in NMRI mouse assessed as log reduction in intracellular bacterial cfu in peritoneum at 60 mg/kg, sc administered as single dose 2 hrs after infection measured after 4 hrs; type: functional, organism-based; set-up: dose 60 mg/kg
Procedure, shortened: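 NMRI mice were infected i.p. with S. aureus E19977 in 5% mucin. A single dose (60 mg/kg or 10 mg/kg) was given 1, 2 or 3 h after inoculation, four mice per group. Peritoneal wash was sampled after 4 h of treatment and separated into total, extracellular and intracellular counts by lysostaphin/centrifugation. Δlog10 CFU/ml was calculated against vehicle-treated mice infected for the same time (5, 6 or 7 h).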

Staphylococcus aureus [9] = assay: Bactericidal activity against Staphylococcus aureus E19977 assessed as log reduction in cfu at 9 mg/liter after 24 hrs by time-kill study; type: functional, organism-based
Procedure, shortened: (§3)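 In vitro kinetic model simulating antibiotic elimination without inoculum change. Exponential-phase E19977 was added at a final 10^6.3 CFU/ml. Starting drug concentration matched the human free peak, with the human half-life simulated. Samples were plated on 5% blood agar at 0, 2, 4, 6, 8, 12 and 24 h, with growth controls in each run. Results are shown as mean and range, n = 2.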

Staphylococcus aureus [10] = assay: Bactericidal activity against Staphylococcus aureus E19977 assessed as log reduction in cfu at 20 mg/liter after 24 hrs by time-kill study; type: functional, organism-based; procedure, shortened: as §3
Staphylococcus aureus [11] = assay: Antibacterial activity against Staphylococcus aureus E19977 infected in NMRI mouse assessed as log reduction in intracellular bacterial cfu in peritoneum at 10 to 200 mg/kg, sc administered 2 hrs after infection measured after 4 hrs; type: functional, organism-based; procedure, shortened: as §2

For `Cc1onc(-c2c(Cl)cccc2Cl)c1C(=O)N[C@@H]1C(=O)N2[C@@H]1SC(C)(C)[C@@H]2C(=O)O` [DICLOXACILLIN], the FC (Staphylococcus aureus [1]) was 2, the Activity (Staphylococcus aureus [2]) was “Dose-dependent effect” and the FC (Staphylococcus aureus [3]) was less than 1. It also gave an FC (Staphylococcus aureus [4]) of 2, an FC (Staphylococcus aureus [5]) greater than 2 and an MIC (Staphylococcus aureus [6]) of 0.5 mg/L (≈ 1.06 µM). For the same compound, the FC (Staphylococcus aureus [7]) was 2, the Activity (Staphylococcus aureus [8]) was “Active” and the Activity (Staphylococcus aureus [9]) was “inactive”. For the same compound, the Activity (Staphylococcus aureus [10]) was “inactive” and the Activity (Staphylococcus aureus [11]) was “Dose-dependent effect”.
